From ChEMBL document CHEMBL1156892, “Synthesis and in vitro evaluation of bisphosphonated glycopeptide prodrugs for the treatment of osteomyelitis” (Bioorg Med Chem Lett, 2010)
Values after ≈ are worked out from the molar mass of the structure shown.

Legend:
Oryctolagus cuniculus = organism: Oryctolagus cuniculus; test: Binding affinity to rabbit bone assessed as drug level bound to bone powder at 0.25 to 4 ug/ml after 24 hrs; type: tissue-based; details: Bone element
Staphylococcus aureus [1] = test: Antibacterial activity against Staphylococcus aureus ATCC 13709 in cation adjusted Mueller-Hinton broth by […] assay; type: functional
Summary of the method: (§1)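 MIC determination against S. aureus ATCC13709. Medium is cation-adjusted Mueller-Hinton broth, alone or supplemented with mouse, human or rat serum as specified per line.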

Staphylococcus aureus [2] = test: Antibacterial activity against Staphylococcus aureus ATCC 13709 in cation adjusted Mueller-Hinton broth by […] assay in presence of 50% mouse serum; type: functional; summary of the method: as §1
Staphylococcus aureus [3] = test: Antibacterial activity against Staphylococcus aureus ATCC 13709 in cation adjusted Mueller-Hinton broth by […] assay in presence of 50% human serum; type: functional; summary of the method: as §1
Staphylococcus aureus [4] = test: Antibacterial activity against Staphylococcus aureus ATCC 13709 in cation adjusted Mueller-Hinton broth by […] assay in presence of 50% rat serum; type: functional; summary of the method: as §1
Streptococcus pneumoniae = test: Antibacterial activity against Streptococcus pneumoniae ATCC 700902 by agar diffusion assay; type: functional
Staphylococcus aureus [5] = test: Antibacterial activity against Staphylococcus aureus ATCC 13709 in cation adjusted Mueller-Hinton broth by […] assay in absence of polysorbate-80; type: functional
Summary of the method: (§2)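 MIC against S. aureus ATCC13709 in cation-adjusted Mueller-Hinton broth, alone or with mouse, human or rat serum, run without polysorbate-80 in the medium.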

Staphylococcus aureus [6] = test: Antibacterial activity against Staphylococcus aureus ATCC 13709 in cation adjusted Mueller-Hinton broth by […] assay in presence of 50% mouse serum in absence of polysorbate-80; type: functional; summary of the method: as §2
Staphylococcus aureus [7] = test: Antibacterial activity against Staphylococcus aureus ATCC 13709 in cation adjusted Mueller-Hinton broth by […] assay in presence of 50% human serum in absence of polysorbate-80; type: functional; summary of the method: as §2
Staphylococcus aureus [8] = test: Antibacterial activity against Staphylococcus aureus ATCC 13709 in cation adjusted Mueller-Hinton broth by […] assay in presence of 50% rat serum in absence of polysorbate-80; type: functional; summary of the method: as §2
[9] = Stability in phosphate buffered saline assessed as conversion of drug to oritavancin after 24 hrs; type: physicochemical; details: buffer, BLD = below limit of detection
Summary of the method: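 Prodrugs incubated 24 h in phosphate-buffered saline. Regeneration of parent drug is expressed as % conversion. Parallel incubations were run in 50% rat or human serum diluted in PBS to assess enzymatic cleavage.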

Structure (SMILES) | Activity (Oryctolagus cuniculus) [%] | MIC (Staphylococcus aureus [1]) [µg/mL] | MIC (Staphylococcus aureus [2]) [µg/mL] | MIC (Staphylococcus aureus [3]) [µg/mL] | MIC (Staphylococcus aureus [4]) [µg/mL] | MIC (Streptococcus pneumoniae) [µg/mL] | MIC (Staphylococcus aureus [5]) [µg/mL] | MIC (Staphylococcus aureus [6]) [µg/mL] | MIC (Staphylococcus aureus [7]) [µg/mL] | MIC (Staphylococcus aureus [8]) [µg/mL] | Activity [9]
CC(C)C[C@H](C(=O)N[C@H]1C(=O)N[C@@H](CC(N)=O)C(=O)N[C@H]2C(=O)N[C@H]3C(=O)N[C@H](C(=O)N[C@H](C(=O)O)c4cc(O)cc(O)c4-c4cc3ccc4O)[C@H](O[C@H]3C[C@](C)(N)[C@@H](O)[C@H](C)O3)c3cc(Cl)c(c(Cl)c3)Oc3cc2cc(c3O[C@H]2O[C@@H](CO)[C@@H](O)[C@H](O)[C@H]2O[C@@H]2C[C@@](C)(NCc3ccc(-c4ccc(Cl)cc4)cc3)[C@@H](O)[C@@H](C)O2)Oc2ccc(cc2Cl)[C@H]1O)N(C)C(=O)OCOC(=O)CCC(P(=O)(O)O)P(=O)(O)O | 96.9 | 8 (≈ 3.75 µM) | 0.5 | 4 | 1 | – | – | – | – | – | –
CN[C@H](CC(C)C)C(=O)N[C@H]1C(=O)N[C@@H](CC(N)=O)C(=O)N[C@H]2C(=O)N[C@H]3C(=O)N[C@H](C(=O)N[C@H](C(=O)OCC(=O)NC(P(=O)(O)O)P(=O)(O)O)c4cc(O)cc(O)c4-c4cc3ccc4O)[C@H](O)c3cc(Cl)c(c(Cl)c3)Oc3cc2cc(c3O[C@H]2O[C@@H](CO)[C@@H](O)[C@H](O)[C@H]2O[C@@H]2C[C@@](C)(N)[C@@H](O)[C@@H](C)O2)Oc2ccc(cc2Cl)[C@H]1O | 96.5 | 16 (≈ 9.33 µM) | 16 | 8 | 32 | – | – | – | – | – | –
CN[C@H](CC(C)C)C(=O)N[C@H]1C(=O)N[C@@H](CC(N)=O)C(=O)N[C@H]2C(=O)N[C@H]3C(=O)N[C@H](C(=O)N[C@H](C(=O)O)c4cc(O)cc(O)c4-c4cc3ccc4O)[C@H](O[C@H]3C[C@](C)(N)[C@@H](O)[C@H](C)O3)c3ccc(c(Cl)c3)Oc3cc2cc(c3O[C@@H]2O[C@H](CO)[C@@H](O)[C@H](O)[C@H]2O[C@H]2C[C@](C)(NCc3ccc(-c4ccc(Cl)cc4)cc3)[C@@H](O)[C@H](C)O2)Oc2ccc(cc2Cl)[C@H]1O [ORITAVANCIN] | – | – | – | – | – | 0.001 (≈ 0.000558 µM) | 0.5 (≈ 0.279 µM) | 2 | 1 | 0.25 | –
CC(C)C[C@H](C(=O)N[C@H]1C(=O)N[C@@H](CC(N)=O)C(=O)N[C@H]2C(=O)N[C@H]3C(=O)N[C@H](C(=O)N[C@H](C(=O)O)c4cc(O)cc(O)c4-c4cc3ccc4O)[C@H](O[C@H]3C[C@](C)(N)[C@@H](O)[C@H](C)O3)c3cc(Cl)c(c(Cl)c3)Oc3cc2cc(c3O[C@H]2O[C@@H](CO)[C@@H](O)[C@H](O)[C@H]2O[C@@H]2C[C@@](C)(NCc3ccc(-c4ccc(Cl)cc4)cc3)[C@@H](O)[C@@H](C)O2)Oc2ccc(cc2Cl)[C@H]1O)N(C)C(=O)CCC(P(=O)(O)O)P(=O)(O)O | 99.8 | > 32 | > 32 | > 32 | > 32 | – | – | – | – | – | –
CC(C)C[C@H](C(=O)N[C@H]1C(=O)N[C@@H](CC(N)=O)C(=O)N[C@H]2C(=O)N[C@H]3C(=O)N[C@H](C(=O)N[C@H](C(=O)O)c4cc(O)cc(O)c4-c4cc3ccc4O)[C@H](O[C@H]3C[C@](C)(N)[C@@H](O)[C@H](C)O3)c3cc(Cl)c(c(Cl)c3)Oc3cc2cc(c3O[C@H]2O[C@@H](CO)[C@@H](O)[C@H](O)[C@H]2O[C@@H]2C[C@@](C)(NCc3ccc(-c4ccc(Cl)cc4)cc3)[C@@H](O)[C@@H](C)O2)Oc2ccc(cc2Cl)[C@H]1O)N(C)C(=O)OCOC(=O)CCCC(P(=O)(O)O)P(=O)(O)O | 99.9 | 32 (≈ 14.9 µM) | 32 | > 32 | 32 | – | – | – | – | – | BLD
CC(C)C[C@H](C(=O)N[C@H]1C(=O)N[C@@H](CC(N)=O)C(=O)N[C@H]2C(=O)N[C@H]3C(=O)N[C@H](C(=O)N[C@H](C(=O)O)c4cc(O)cc(O)c4-c4cc3ccc4O)[C@H](O[C@H]3C[C@](C)(N)[C@@H](O)[C@H](C)O3)c3cc(Cl)c(c(Cl)c3)Oc3cc2cc(c3O[C@H]2O[C@@H](CO)[C@@H](O)[C@H](O)[C@H]2O[C@@H]2C[C@@](C)(NCc3ccc(-c4ccc(Cl)cc4)cc3)[C@@H](O)[C@@H](C)O2)Oc2ccc(cc2Cl)[C@H]1O)N(C)C(=O)CC(P(=O)(O)O)P(=O)(O)O | 99.9 | 32 (≈ 15.7 µM) | 4 | 32 | 4 | – | – | – | – | – | –
CN[C@H](CC(C)C)C(=O)N[C@H]1C(=O)N[C@@H](CC(N)=O)C(=O)N[C@H]2C(=O)N[C@H]3C(=O)N[C@H](C(=O)N[C@H](C(=O)OCC(=O)NC(P(=O)(O)O)P(=O)(O)O)c4cc(O)cc(O)c4-c4cc3ccc4O)[C@H](O[C@H]3C[C@](C)(N)[C@@H](O)[C@H](C)O3)c3cc(Cl)c(c(Cl)c3)Oc3cc2cc(c3O[C@H]2O[C@@H](CO)[C@@H](O)[C@H](O)[C@H]2O[C@@H]2C[C@@](C)(NCc3ccc(-c4ccc(Cl)cc4)cc3)[C@@H](O)[C@@H](C)O2)Oc2ccc(cc2Cl)[C@H]1O | 97.6 | 16 (≈ 7.77 µM) | 2 | 32 | 2 | – | – | – | – | – | –
CN[C@H](CC(C)C)C(=O)N[C@H]1C(=O)N[C@@H](CC(N)=O)C(=O)N[C@H]2C(=O)N[C@H]3C(=O)N[C@H](C(=O)N[C@H](C(=O)OCC(=O)Nc4ccc(CC(P(=O)(O)O)P(=O)(O)O)cc4)c4cc(O)cc(O)c4-c4cc3ccc4O)[C@H](O[C@H]3C[C@](C)(N)[C@@H](O)[C@H](C)O3)c3cc(Cl)c(c(Cl)c3)Oc3cc2cc(c3O[C@H]2O[C@@H](CO)[C@@H](O)[C@H](O)[C@H]2O[C@@H]2C[C@@](C)(NCc3ccc(-c4ccc(Cl)cc4)cc3)[C@@H](O)[C@@H](C)O2)Oc2ccc(cc2Cl)[C@H]1O | – | > 32 | 8 | > 32 | 8 | – | – | – | – | – | –
CN[C@H](CC(C)C)C(=O)N[C@H]1C(=O)N[C@@H](CC(N)=O)C(=O)N[C@H]2C(=O)N[C@H]3C(=O)N[C@H](C(=O)N[C@H](C(=O)OCC(=O)Nc4ccc(CC(P(=O)(O)O)P(=O)(O)O)cc4)c4cc(O)cc(O)c4-c4cc3ccc4O)[C@H](O)c3cc(Cl)c(c(Cl)c3)Oc3cc2cc(c3O[C@H]2O[C@@H](CO)[C@@H](O)[C@H](O)[C@H]2O[C@@H]2C[C@@](C)(N)[C@@H](O)[C@@H](C)O2)Oc2ccc(cc2Cl)[C@H]1O | 96.7 | 16 (≈ 8.86 µM) | 16 | 16 | 32 | – | – | – | – | – | –
